“Also recorded” adds a separate entry of the source.
Columns and labels:
TbU1 = conditions: procyclic forms (PCF), NE = no effect on uptake at concentration indicated, ref De Koning and Jarvis (1998), Papageorgiou et al. (2005), Gudin et al. (2006), cited from earlier work; for Ki: read-out: Ki, U1
[1] = system: T. b. brucei bloodstream forms strain 427 WT; assay: Alamar blue drug sensitivity assay, wild-type; format: cell-based, Trypanosoma brucei brucei; conditions: for effect on bloodstream trypanosomes (in words): Alamar blue viability assay; for EC50: Trypanosoma brucei, read-out: EC50, WT, Mean, Alamar blue assay, wild-type sensitive control strain
In short: (§1)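 Bloodstream-form T. b. brucei s427 grown in HMI-9 with 10% FBS at 37°C under 5% CO2. Resistant lines were made by months of stepwise-increasing exposure to the analog, then cloned by limiting dilution. Viability was read by resazurin (Alamar blue) reduction. Thymidine rescue was tested by adding 100 μM thymidine.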

TbU3 = assay: [3H]-2′deoxyuridine transport in bloodstream forms; format: cell-based, Trypanosoma brucei brucei
[2] = system: s427WT T. b. brucei bloodstream forms; assay: Kinetic parameters of pyrimidine transport in wild-type bloodstream forms; format: cell-based, Trypanosoma brucei brucei; conditions: [3H]-permeant; strain s427WT
In short: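 Log-phase cells were washed into HEPES/bicarbonate glucose buffer (pH 7.3) at 1 × 10^8/ml and mixed with an equal volume of [3H]-permeant, with or without unlabeled competitor, at ambient temperature. Uptake was stopped with ice-cold buffer containing saturating unlabeled permeant, then cells were spun through oil. Counts were corrected for nonspecific binding and Km, Vmax and Ki obtained by curve fitting. Runs were in triplicate. Thymidine: 10 μM label, 15 min. Orotic acid: 10 min.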

TbU3 uracil transporter = assay: [3H]-uracil transport in bloodstream forms; format: cell-based, Trypanosoma brucei brucei
[3] = system: T. b. brucei bloodstream forms; assay: Uptake of other radiolabeled pyrimidines by wild-type bloodstream forms; format: cell-based, Trypanosoma brucei brucei; conditions: over 15 min; 2.5 μM [3H]-2′-deoxycytidine, 0.25 μM [3H]-cytosine, 1 μM [3H]-thymine
5F-2′dURes T. b. brucei = assay: Alamar blue drug sensitivity assay, 5F-2′dURes; format: cell-based, Trypanosoma brucei brucei; conditions: for EC50: Trypanosoma brucei, read-out: EC50, 5F-2′dURes, Mean; for RF, 5F-2′dURes: resistance factor: IC50(resistant clone)/IC50(WT)
In short: as §1

5FURes T. b. brucei = assay: Alamar blue drug sensitivity assay, 5FURes; format: cell-based, Trypanosoma brucei brucei; conditions: for EC50: Trypanosoma brucei, read-out: EC50, 5FURes, Mean; for RF, 5FURes: resistance factor: IC50(resistant clone)/IC50(WT)
In short: as §1

5FOARes T. b. brucei = assay: Alamar blue drug sensitivity assay, 5FOARes; format: cell-based, Trypanosoma brucei brucei; conditions: for EC50: Trypanosoma brucei, read-out: EC50, 5FOARes, Mean; for RF, 5FOARes: resistance factor: IC50(resistant clone)/IC50(WT)
In short: as §1

5-FURes T. b. brucei = assay: Pyrimidine transport in 5-FURes bloodstream forms; format: cell-based, Trypanosoma brucei brucei
[4] = system: TbT1 (P1-type nucleoside transporter); assay: [3H]-thymidine transport in bloodstream forms; format: cell-based, Trypanosoma brucei brucei; conditions: bloodstream forms

Cn1ccc(=O)[nH]c1=O [1-Methyluracil]
Ki, U1 (TbU1): NE, 10000

Sc1ncccn1 [2-Mercaptopyrimidine]
Ki, U1 (TbU1): NE, 500

O=c1nccc[nH]1 [2-Pyrimidone]
Ki (TbU1): 5400 ± 1300 µM

O=c1cc[nH]c(=S)[nH]1 [2-Thiouracil]
Ki (TbU1): 640 ± 110 µM

O=c1ccn([C@@H]2O[C@H](CO)[C@@H](O)[C@H]2O)c(=S)[nH]1 [2-thiouridine]
effect on bloodstream trypanosomes (in words) [1]: no effect up to at least 1 mM

O=c1ccn([C@H]2CC[C@@H](CO)O2)c(=O)[nH]1 [2’,3′-dideoxyuridine, 2′,3′-dideoxyuridine]
effect on bloodstream trypanosomes (in words) [1]: no effect up to at least 1 mM

O=c1ccn([C@H]2C[C@H](O)[C@@H](CO)O2)c(=O)[nH]1 [2’Deoxyuridine, 2′-deoxyuridine]
rate of [3H]-2′deoxyuridine uptake (TbU3; 0.5 μM [3H]-2′deoxyuridine): 0.00045 pmol (10^7 cells)^−1s^−1 | rate of [3H]-2′deoxyuridine transport (TbU3; 5 μM [3H]-2′deoxyuridine, linear over 4 min): 0.0051 ± 0.0003 pmol/10^7 cells/s | inhibition of [3H]-2′deoxyuridine transport by unlabeled 2′-deoxyuridine (TbU3; 5 μM label, 2.5 mM unlabeled): 76% | Km [2]: 810 ± 310 µM | Vmax [2]: 1.3 ± 0.7 pmol (10^7 cells)^−1s^−1 | Km (TbU3 uracil transporter; read-out: Km, U3, bloodstream forms (BSF), Km of the permeant itself): 810 ± 130 µM

Nc1ccn([C@H]2C[C@H](O)[C@@H](CO)O2)c(=O)n1 [2′-deoxycytidine]
accumulation of radiolabeled permeant (in words) [3]: just detectable accumulation

O=C1C=CNC(=O)C1 [3-Deazauracil]
Ki (TbU1): > 2500 µM

Cn1c(=O)cc[nH]c1=O [3-Methyluracil]
Ki (TbU1): 1620 ± 350 µM

Cc1cn([C@H]2CC[C@@H](CO)O2)c(=O)[nH]c1=O [3′-deoxythymidine]
effect on bloodstream trypanosomes (in words) [1]: no effect up to at least 1 mM

O=c1ccn([C@@H]2O[C@H](CO)C[C@H]2O)c(=O)[nH]1 [3′-deoxyuridine]
effect on bloodstream trypanosomes (in words) [1]: no effect up to at least 1 mM

O=c1ccnc[nH]1 [4(3H)Pyrimidone]
Ki (TbU1): 1670 ± 180 µM

O=c1[nH]ccc(=S)[nH]1 [4-Thiouracil]
Ki (TbU1): 22 ± 7 µM

O=c1[nH]c(=S)ccn1[C@@H]1O[C@H](CO)[C@@H](O)[C@H]1O [4-thiouridine]
effect on bloodstream trypanosomes (in words) [1]: no effect up to at least 1 mM

O=C1CCNC(=O)N1 [5,6-Dihydrouracil]
Ki (TbU1): 830 ± 200 µM

O=c1[nH]cc(Cl)c(=O)[nH]1 [5-Chlorouracil]
Ki (TbU1): 900 ± 140 µM

O=C(O)c1[nH]c(=O)[nH]c(=O)c1F [5-Fluoroorotic acid, 5-fluoroorotic acid]
EC50 [1]: 14.1 µM | EC50 (5F-2′dURes T. b. brucei): 13.3 µM | RF, 5F-2′dURes (5F-2′dURes T. b. brucei): 0.94 | EC50 (5FURes T. b. brucei): 98 µM | RF, 5FURes (5FURes T. b. brucei): 6.9 | EC50 (5FOARes T. b. brucei): 1180 µM | RF, 5FOARes (5FOARes T. b. brucei): 83

O=c1[nH]cc(F)c(=O)[nH]1 [5-Fluorouracil, 5-fluorouracil]
EC50 [1]: 35.9 µM | EC50 (5F-2′dURes T. b. brucei): 76.1 µM | RF, 5F-2′dURes (5F-2′dURes T. b. brucei): 2.1 | reduction of [3H]-5-FU transport in 5-FURes relative to wild-type (5-FURes T. b. brucei; 0.5 μM [3H]-5-FU, n = 3): 76% ± 6 | Km (5-FURes T. b. brucei; [3H]-permeant, strain 5-FURes): 2.3 ± 0.4 µM | Ki (TbU1): 3 ± 0.8 µM | effect on [3H]-thymidine transport (in words) [4]: little or no effect | Km [2]: 2.5 ± 0.01 µM | Vmax [2]: 0.27 ± 0.02 pmol (10^7 cells)^−1s^−1 | EC50 (5FURes T. b. brucei): 4710 µM | RF, 5FURes (5FURes T. b. brucei): 131 | EC50 (5FOARes T. b. brucei): 448 µM | RF, 5FOARes (5FOARes T. b. brucei): 13

O=c1[nH]cc([N+](=O)[O-])c(=O)[nH]1 [5-Nitrouracil]
Ki, U1 (TbU1): NE, 1000

C[C@H]1O[C@@H](n2cc(F)c(=O)[nH]c2=O)[C@H](O)[C@@H]1O [5-fluoro-5′deoxyuridine]
effect on bloodstream trypanosomes (in words) [1]: no effect up to at least 1 mM

Nc1nc(=O)n([C@@H]2O[C@H](CO)[C@@H](O)[C@H]2O)cc1F [5-fluorocytidine]
effect on bloodstream trypanosomes (in words) [1]: no effect up to at least 1 mM

Nc1nc(=O)[nH]cc1F [5-fluorocytosine]
effect on bloodstream trypanosomes (in words) [1]: no effect up to at least 1 mM

O=c1[nH]c(=O)n([C@@H]2O[C@H](CO)[C@@H](O)[C@H]2O)cc1F [5-fluorouridine]
effect on bloodstream trypanosomes (in words) [1]: no effect up to at least 1 mM; also recorded: no effect on trypanosome growth

O=c1[nH]c(=O)n([C@H]2C[C@H](O)[C@@H](CO)O2)cc1Cl [5Cl-2’-dUrd, 5-chloro-2′-deoxyuridine]
EC50 [1]: 54 µM | EC50 (5F-2′dURes T. b. brucei): 22 µM | RF, 5F-2′dURes (5F-2′dURes T. b. brucei): 0.4 | fold more sensitive than wild-type (5FURes T. b. brucei; 5-FURes): 15 fold | EC50 (5FURes T. b. brucei): 3.7 µM | RF, 5FURes (5FURes T. b. brucei): 0.07 | EC50 (5FOARes T. b. brucei): 91 µM | RF, 5FOARes (5FOARes T. b. brucei): 1.7

Nc1nc(=O)n([C@H]2C[C@H](O)[C@@H](CO)O2)cc1F [5Fl-2’-Ctd, 5-fluoro-2′-deoxycytidine]
EC50 [1]: 49.4 µM | reduction of sensitivity by addition of 100 μM thymidine ([1]; wild-type): 78 fold | EC50 (5F-2′dURes T. b. brucei): > 5000 µM | RF, 5F-2′dURes (5F-2′dURes T. b. brucei): >100 | EC50 (5FURes T. b. brucei): 55 µM | RF, 5FURes (5FURes T. b. brucei): 1.1 | EC50 (5FOARes T. b. brucei): 126 µM | RF, 5FOARes (5FOARes T. b. brucei): 2.6

C[C@H]1O[C@@H](n2ccc(=O)[nH]c2=O)[C@H](O)[C@@H]1O [5′-deoxyuridine]
effect on bloodstream trypanosomes (in words) [1]: no effect up to at least 1 mM

O=c1cn[nH]c(=O)[nH]1 [6-Azauracil]
EC50 [1]: 958 µM | EC50 (5F-2′dURes T. b. brucei): 1100 µM | RF, 5F-2′dURes (5F-2′dURes T. b. brucei): 1.2 | Ki (TbU1): ~1000 µM | EC50 (5FURes T. b. brucei): 157 µM | RF, 5FURes (5FURes T. b. brucei): 0.16 | EC50 (5FOARes T. b. brucei): 1390 µM | RF, 5FOARes (5FOARes T. b. brucei): 1.4

Cc1cc(=O)[nH]c(=O)[nH]1 [6-Methyluracil]
Ki (TbU1): > 2500 µM

Nc1ncnc2[nH]cnc12 [Adenine]
Ki, U1 (TbU1): NE, 1000

Nc1ncnc2c1ncn2[C@@H]1O[C@H](CO)[C@@H](O)[C@H]1O [Adenosine]
Ki, U1 (TbU1): NE, 1000

Nc1cc[nH]c(=O)n1 [Cytosine]
accumulation of radiolabeled permeant (in words) [3]: did not detectably accumulate | Ki, U1 (TbU1): NE, 1000

Nc1nc2nc[nH]c2c(=O)[nH]1 [Guanine]
Ki (TbU1): > 25 µM

Nc1nc2c(ncn2[C@@H]2O[C@H](CO)[C@@H](O)[C@H]2O)c(=O)[nH]1 [Guanosine]
Ki, U1 (TbU1): NE, 1000

O=c1[nH]cnc2nc[nH]c12 [Hypoxanthine]
Ki, U1 (TbU1): NE, 1000 | Ki, U3 (TbU3 uracil transporter): NE, 1000

N=C(N)c1ccc(OCCCCCOc2ccc(C(=N)N)cc2)cc1 [Pentamidine]
EC50 [1]: 0.0078 µM | EC50 (5F-2′dURes T. b. brucei): 0.0079 µM | RF, 5F-2′dURes (5F-2′dURes T. b. brucei): 1.0 | EC50 (5FURes T. b. brucei): 0.0073 µM | RF, 5FURes (5FURes T. b. brucei): 0.94 | EC50 (5FOARes T. b. brucei): 0.017 µM | RF, 5FOARes (5FOARes T. b. brucei): 2.2

O=c1[nH]c(=O)c2[nH]c(=O)[nH]c2[nH]1 [Uric acid]
Ki, U1 (TbU1): NE, 1000
